Reference: ChEMBL document CHEMBL5058577, “EUbOPEN Chemogenomics Library 2 (Multiplex)” (2022)

Test system: U2OS
Assay: Multiplex assay against U2OS
Assay type: toxicity, cell-based
Settings: human
Outline: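 Hoechst33342, BioTracker Green Microtubule Cytoskeleton Dye, MitoTracker Red and Annexin V Alexa Fluor 680 were added to live cells at seeding, and imaging on a CQ1 microscope at 37°C and 5% CO2 followed compound addition. Gating by CellPathfinder machine learning separated cells into Hoechst high-intensity objects or normal cells, then normal cells into healthy, pyknosed or fragmented nuclei, then pyknosed cells into mitotic or apoptotic. Per cents of healthy-nucleus cells are reported for the tubulin, mitochondrial-mass and membrane-permeability phenotypes.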

[1] = 12 h, 1 µM, compound concentration 1 uM, replicate 1
[2] = 12 h, 1 µM, compound concentration 1 uM, replicate 2
[3] = 12 h, 10 µM, compound concentration 10 uM, replicate 1
[4] = 12 h, 10 µM, compound concentration 10 uM, replicate 2
[5] = 24 h, 1 µM, compound concentration 1 uM, replicate 1
[6] = 24 h, 1 µM, compound concentration 1 uM, replicate 2
[7] = 24 h, 10 µM, compound concentration 10 uM, replicate 1
[8] = 24 h, 10 µM, compound concentration 10 uM, replicate 2
[9] = 48 h, 1 µM, compound concentration 1 uM, replicate 1
[10] = 48 h, 1 µM, compound concentration 1 uM, replicate 2
[11] = 48 h, 10 µM, compound concentration 10 uM, replicate 1
[12] = 48 h, 10 µM, compound concentration 10 uM, replicate 2

## CC(=O)Nc1cccc2c1c(Sc1ccc(Cl)cc1)c(C)n2CC(=O)O [AZD1981]
[1]
  Population Apoptotic (%): 68%
  Population Fragmented Nuclei (%): 24%
  Population Healthy Nuclei (%): 68%
  Population Hoechst High Intensity Objects (%): 3%
  Population Membrane Permeable-Phenotype (%): 3%
  Population Mitochondria Different-Phenotype (%): 0%
  Population Mitotic Cells (%): 31%
  Population Normal (%): 96%
  Population Pyknosed Nuclei (%): 6%
  Population Tubulin-Different-Phenotype (%): 2%
  Total Cell Count: 253
[2]
  Population Apoptotic (%): 83%
  Population Fragmented Nuclei (%): 16%
  Population Healthy Nuclei (%): 76%
  Population Hoechst High Intensity Objects (%): 1%
  Population Membrane Permeable-Phenotype (%): 6%
  Population Mitochondria Different-Phenotype (%): 1%
  Population Mitotic Cells (%): 16%
  Population Normal (%): 98%
  Population Pyknosed Nuclei (%): 7%
  Population Tubulin-Different-Phenotype (%): 3%
  Total Cell Count: 82
[3]
  Population Apoptotic (%): 83%
  Population Fragmented Nuclei (%): 25%
  Population Healthy Nuclei (%): 66%
  Population Hoechst High Intensity Objects (%): 2%
  Population Membrane Permeable-Phenotype (%): 8%
  Population Mitochondria Different-Phenotype (%): 0%
  Population Mitotic Cells (%): 16%
  Population Normal (%): 97%
  Population Pyknosed Nuclei (%): 7%
  Population Tubulin-Different-Phenotype (%): 1%
  Total Cell Count: 231
[4]
  Population Apoptotic (%): 80%
  Population Fragmented Nuclei (%): 19%
  Population Healthy Nuclei (%): 76%
  Population Hoechst High Intensity Objects (%): 3%
  Population Membrane Permeable-Phenotype (%): 10%
  Population Mitochondria Different-Phenotype (%): 3%
  Population Mitotic Cells (%): 20%
  Population Normal (%): 96%
  Population Pyknosed Nuclei (%): 4%
  Population Tubulin-Different-Phenotype (%): 5%
  Total Cell Count: 122
[5]
  Population Apoptotic (%): 91%
  Population Fragmented Nuclei (%): 25%
  Population Healthy Nuclei (%): 66%
  Population Hoechst High Intensity Objects (%): 2%
  Population Membrane Permeable-Phenotype (%): 5%
  Population Mitochondria Different-Phenotype (%): 1%
  Population Mitotic Cells (%): 8%
  Population Normal (%): 97%
  Population Pyknosed Nuclei (%): 8%
  Population Tubulin-Different-Phenotype (%): 3%
  Total Cell Count: 289
[6]
  Population Apoptotic (%): 50%
  Population Fragmented Nuclei (%): 16%
  Population Healthy Nuclei (%): 82%
  Population Hoechst High Intensity Objects (%): 0%
  Population Membrane Permeable-Phenotype (%): 4%
  Population Mitochondria Different-Phenotype (%): 3%
  Population Mitotic Cells (%): 50%
  Population Normal (%): 100%
  Population Pyknosed Nuclei (%): 1%
  Population Tubulin-Different-Phenotype (%): 0%
  Total Cell Count: 106
[7]
  Population Apoptotic (%): 88%
  Population Fragmented Nuclei (%): 23%
  Population Healthy Nuclei (%): 66%
  Population Hoechst High Intensity Objects (%): 0%
  Population Membrane Permeable-Phenotype (%): 6%
  Population Mitochondria Different-Phenotype (%): 2%
  Population Mitotic Cells (%): 11%
  Population Normal (%): 99%
  Population Pyknosed Nuclei (%): 9%
  Population Tubulin-Different-Phenotype (%): 2%
  Total Cell Count: 266
[8]
  Population Apoptotic (%): 100%
  Population Fragmented Nuclei (%): 14%
  Population Healthy Nuclei (%): 77%
  Population Membrane Permeable-Phenotype (%): 3%
  Population Mitochondria Different-Phenotype (%): 4%
  Population Mitotic Cells (%): 0%
  Population Pyknosed Nuclei (%): 8%
  Population Tubulin-Different-Phenotype (%): 0%
  Total Cell Count: 125
[9]
  Population Apoptotic (%): 91%
  Population Fragmented Nuclei (%): 16%
  Population Healthy Nuclei (%): 74%
  Population Hoechst High Intensity Objects (%): 1%
  Population Membrane Permeable-Phenotype (%): 6%
  Population Mitochondria Different-Phenotype (%): 2%
  Population Mitotic Cells (%): 8%
  Population Normal (%): 98%
  Population Pyknosed Nuclei (%): 9%
  Population Tubulin-Different-Phenotype (%): 4%
  Total Cell Count: 375
[10]
  Population Apoptotic (%): 81%
  Population Fragmented Nuclei (%): 9%
  Population Healthy Nuclei (%): 82%
  Population Hoechst High Intensity Objects (%): 3%
  Population Mitochondria Different-Phenotype (%): 0%
  Population Mitotic Cells (%): 18%
  Population Normal (%): 96%
  Population Pyknosed Nuclei (%): 7%
  Population Tubulin-Different-Phenotype (%): 1%
  Total Cell Count: 144
[11]
  Population Apoptotic (%): 100%
  Population Fragmented Nuclei (%): 18%
  Population Healthy Nuclei (%): 75%
  Population Hoechst High Intensity Objects (%): 2%
  Population Membrane Permeable-Phenotype (%): 7%
  Population Mitochondria Different-Phenotype (%): 2%
  Population Mitotic Cells (%): 0%
  Population Normal (%): 97%
  Population Pyknosed Nuclei (%): 5%
  Population Tubulin-Different-Phenotype (%): 4%
  Total Cell Count: 366
[12]
  Population Apoptotic (%): 85%
  Population Fragmented Nuclei (%): 14%
  Population Healthy Nuclei (%): 73%
  Population Hoechst High Intensity Objects (%): 1%
  Population Mitochondria Different-Phenotype (%): 4%
  Population Mitotic Cells (%): 15%
  Population Normal (%): 98%
  Population Pyknosed Nuclei (%): 11%
  Total Cell Count: 171
